# How the values were obtained:
# [1] = Binding affinity to dsRNA (unknown origin) after 350 to 600 secs by isothermal titration calorimetry assay
# [2] = Drug uptake in cytoplasm of human Caco2 cells at 1 uM after 24 hrs using HF488-labeled compound by lysotracker deep red/DAPI based fluorescence assay; type: ADME, cell-based; settings: caco-2, 24 h
# Procedure, shortened: (§1)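 Cells treated with 1 µM HF488-labeled PNA in Opti-MEM at 37 °C, 10% CO2, for 24 h. Acidic organelles then stained with LysoTracker Deep Red and nuclei with DAPI. Intracellular localization assessed by fluorescence microscopy.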
# [3] = Drug uptake in cytoplasm of human MDA-MB-231 cells at 1 uM after 24 hrs using HF488-labeled compound by lysotracker deep red/DAPI based fluorescence assay; type: ADME, cell-based; settings: mda-mb-231, 24 h; procedure, shortened: as §1
# [4] = Drug uptake in cytoplasm of human U87MG cells at 1 uM after 24 hrs using HF488-labeled compound by lysotracker deep red/DAPI based fluorescence assay; type: ADME, cell-based; settings: u-87mg atcc; procedure, shortened: as §1
# [5] = Drug uptake in cytoplasm of HEK293 cells at 1 uM after 24 hrs using HF488-labeled compound by lysotracker deep red/DAPI based fluorescence assay; type: ADME, cell-based; settings: human, hek293, 24 h; procedure, shortened: as §1
# [6] = test system: HEK293; assay: Fluorescence intensity in buffer at 1 uM at pH 5 to 8 at 25 degC after 12 hrs using 5'-HF488-labeled compound by fluorescence spectroscopy; settings: pH 5, 12 h
# [7] = test system: HEK293; assay: Fluorescence intensity in buffer at 1 uM at pH <7 at 25 degC after 12 hrs using FAM-labeled compound by fluorescence spectroscopy
# [8] = test system: HEK293; assay: Fluorescence intensity in buffer at 1 uM at pH 5 to 8 at 25 degC after 12 hrs using 6'-HF488-labeled compound by fluorescence spectroscopy; settings: pH 5, 12 h
# [9] = test system: HEK293; assay: Drug degradation in HEK293 cells assessed as photobleaching rate at 1 uM after 4 scans using FAM-labeled compound by DAPI staining-based laser scanning microscopic method; type: ADME, cell-based; settings: human, hek293, 1 µM
# Procedure, shortened: (§2)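 Live HEK293 cells incubated 12 h at 37 °C with 1 µM labeled PNA in Opti-MEM, then nuclei stained with DAPI. Laser scanning confocal images (63× objective) taken at 32-s intervals over 30 min, scan average 8. Photostability given as MFI of each scan divided by MFI of the first scan, as a percentage. Mean of three experiments.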
# [10] = test system: HEK293; assay: Drug degradation in HEK293 cells assessed as photobleaching rate at 1 uM after 12 scans using FAM-labeled compound by DAPI staining-based laser scanning microscopic method; type: ADME, cell-based; settings: human, hek293, 1 µM; procedure, shortened: as §2
# [11] = test system: HEK293; assay: Drug uptake in HEK293 cells at 1 uM after 12 hrs using FAM-labeled compound by flow cytometric method; type: ADME, cell-based; settings: human, hek293, 12 h
# Procedure, shortened: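 HEK293 cells incubated 12 h at 37 °C with 1 µM labeled PNA in Opti-MEM. Cells harvested, resuspended in DPBS and analysed by flow cytometry.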
smiles,measurement,setting,value
Cc1cn(CC(=O)N(CCNC(=O)CN(CCNC(=O)CN(CCNC(=O)CN(CCNC(=O)[C@@H](N)CCCCN)C(=O)Cc2ccc(N)nc2)C(=O)Cn2cc(C)c(=O)[nH]c2=O)C(=O)Cc2ccc(N)nc2)CC(=O)NCCN(CC(=O)NCCN(CC(=O)NCCN(CC(=O)NCCN(CC(=O)NCCN(CC(=O)N[C@H](CCCCN)C(=O)N[C@@H](CCCCN)C(=O)N[C@H](CCCCN)C(N)=O)C(=O)Cc2ccc(N)nc2)C(=O)Cc2ccc(N)nc2)C(=O)Cn2cc(C)c(=O)[nH]c2=O)C(=O)Cn2cc(C)c(=O)[nH]c2=O)C(=O)Cc2ccc(N)nc2)c(=O)[nH]c1=O,Kd,[1],7.35 nM
Cc1cn(CC(=O)N(CCNC(=O)CN(CCNC(=O)CN(CCNC(=O)CN(CCNC(=O)[C@@H](N)CCCCN)C(=O)Cc2ccc(N)nc2)C(=O)Cn2cc(C)c(=O)[nH]c2=O)C(=O)Cc2ccc(N)nc2)CC(=O)NCCN(CC(=O)NCCN(CC(=O)NCCN(CC(=O)NCCN(CC(=O)NCCN(CC(=O)N[C@@H](CCCCN)C(=O)N[C@@H](CCCCN)C(=O)N[C@@H](CCCCN)C(N)=O)C(=O)Cc2ccc(N)nc2)C(=O)Cc2ccc(N)nc2)C(=O)Cn2cc(C)c(=O)[nH]c2=O)C(=O)Cn2cc(C)c(=O)[nH]c2=O)C(=O)Cc2ccc(N)nc2)c(=O)[nH]c1=O,Drug uptake,[2],Active
same,Drug uptake,[3],Active
same,Drug uptake,[4],Active
same,Drug uptake,[5],Active
Cc1cn(CC(=O)N(CCNC(=O)CN(CCNC(=O)CN(CCNC(=O)CN(CCNC(=O)[C@H](CCCCN)NC(=O)COCCOCCNC(=O)COCCOCCN)C(=O)Cn2ccc(N)nc2=O)C(=O)Cn2cc(C)c(=O)[nH]c2=O)C(=O)Cn2ccc(N)nc2=O)CC(=O)NCCN(CC(=O)NCCN(CC(=O)NCCN(CC(=O)NCCN(CC(=O)NCCN(CC(=O)N[C@@H](CCCCN)C(=O)N[C@@H](CCCCN)C(=O)N[C@@H](CCCCN)C(N)=O)C(=O)Cn2ccc(N)nc2=O)C(=O)Cn2ccc(N)nc2=O)C(=O)Cn2cc(C)c(=O)[nH]c2=O)C(=O)Cn2cc(C)c(=O)[nH]c2=O)C(=O)Cn2ccc(N)nc2=O)c(=O)[nH]c1=O,Fluorescence intensity,[6],Active
same,Fluorescence intensity,[7],Not Active
same,Fluorescence intensity,[8],Active
Cc1cn(CC(=O)N(CCNC(=O)CN(CCNC(=O)CN(CCNC(=O)CN(CCNC(=O)[C@H](CCCCN)NC(=O)COCCOCCNC(=O)COCCOCCNC(=O)[C@@H](N)CCCCN)C(=O)Cc2ccc(N)nc2)C(=O)Cn2cc(C)c(=O)[nH]c2=O)C(=O)Cc2ccc(N)nc2)CC(=O)NCCN(CC(=O)NCCN(CC(=O)NCCN(CC(=O)NCCN(CC(=O)NCCN(CC(=O)N[C@@H](CCCCN)C(=O)N[C@@H](CCCCN)C(=O)N[C@@H](CCCCN)C(N)=O)C(=O)Cc2ccc(N)nc2)C(=O)Cc2ccc(N)nc2)C(=O)Cn2cc(C)c(=O)[nH]c2=O)C(=O)Cn2cc(C)c(=O)[nH]c2=O)C(=O)Cc2ccc(N)nc2)c(=O)[nH]c1=O,Drug degradation,[9],20%
same,Drug degradation,[10],50%
same,Drug uptake,[11],Active

# Source: ChEMBL document CHEMBL3826890, “Synthesis and properties of peptide nucleic acid labeled at the N-terminus with HiLyte Fluor 488 fluorescent dye” (Bioorg Med Chem, 2016)
